Source: ChEMBL document CHEMBL1671684, “In vitro resistance profile of the hepatitis C virus NS3/4A protease inhibitor TMC435” (Antimicrob Agents Chemother, 2010)
The source made the active and inactive calls. The rule behind the calls is not given here.

What was measured:
[1] = tested on: Hepatitis C virus; assay: Antiviral activity against Hepatitis C virus subtype 1a infected in human assessed as suppression of viral RNA level at 200 mg administered SID for 5 days measured after 3 days last postdose; format: functional, organism-based; conditions: Hepacivirus hominis
[2] = tested on: Hepatitis C virus; assay: Antiviral activity against Hepatitis C virus subtype 2a JFH1 infected in HuH7.5 cells assessed as decline in viral RNA replication at 500 nM after 14 passages by TaqMan RT-PCR; format: functional, organism-based; conditions: Hepacivirus hominis
Procedure, shortened: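 Huh7.5 cells electroporated with JFH-1wt RNA (genotype 2a, no reporter) in Cytomix with 2 mM ATP and 5 mM glutathione, then 500,000 cells seeded. From day 3, cells passaged with inhibitor at 500 nM or vehicle. HCV RNA quantified at each passage by TaqMan real-time RT-PCR, normalised to host RPL13A RNA by comparative CT. Day-3 level set as 100%.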

[3] = Inhibition of Hepatitis C virus subtype 1a NS3/4A protease
[4] = tested on: Hepatitis C virus; assay: Antiviral activity against Hepatitis C virus infected in HuH7 cells assessed as cell viability at 2.5 times EC50 after 2 to 3 weeks by neutral red assay in presence of 1,000 ug/ml G418; format: functional, organism-based; conditions: Hepacivirus hominis; Huh-7
Procedure, shortened: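 Huh7-Luc genotype 1b (con1, clone ET) replicon cells, 20,000 per 10-cm dish in DMEM with 1,000 μg/ml G418. Cells got one inhibitor or a two-inhibitor combination, dosed as multiples of each inhibitor's EC50 from a genotype 1b luciferase replicon assay. Held at 37°C, 5% CO2, with medium plus compound refreshed twice weekly. After 2–3 weeks, surviving colonies were stained with neutral red and counted. Three independent experiments.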

With `COc1ccc2c(O[C@@H]3C[C@H]4C(=O)N[C@]5(C(=O)NS(=O)(=O)C6CC6)C[C@H]5/C=C\CCCCN(C)C(=O)[C@@H]4C3)cc(-c3nc(C(C)C)cs3)nc2c1C` [SIMEPREVIR] the inhibition [1] was “Active”, the inhibition [2] was “Active” and the Ki [3] was 0.4 nM. For the same compound, the inhibition [4] was “inactive”.
